Cardio protect = myocardial damage modulation in H9c2 cells; H9c2 cardiomyocytes, H2O2 injury protection, ATPLite, 2 h; protection from H2O2 cell death, % at 20 µM; actives 0.63% (n = 360,000);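 active means compounds giving at least 50% protection of heart cells from peroxide-induced death in the single-dose screen, raw or plate-pattern-corrected value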;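 further: 0% = DMSO wells with peroxide and 100% = DMSO wells without peroxide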
NR3A LBD binder = NR3A (human) ligand-binding domain modulation; NR3A LBD differential scanning fluorimetry, Tm shift; 0% = protein alone, 100% = glycine-bound protein; Tm shift relative to glycine control, % at 25 µM; actives 2.5% (n = 340,000); AID 1259313;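 active means melting temperature shift of at least 10% of the positive control shift, at one fixed dose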
iPSC survival up = hiPSC single-cell survival enhancement. ATPlite luminescence; 100% = ROCK inhibitor wells, 0% = DMSO. survival enhancement, % at 20 µM. actives 0.044% (n = 360,000); in the data active means survival enhancement above about 18%;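 further: cells exposed to compounds for 16 hours before the ATP read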
Arr AP2 block = blocks beta-arrestin peptide binding to AP2 adaptin. inhibition, % at 10 µM. FITC-arrestin peptide / GST-AP2 beads, flow cytometry; AP2 beta2 appendage carries R879A mutation. AID 504490. actives 0.31% (n = 340,000);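 active means inhibition above a set limit, near 3 SD of compounds lacking own fluorescence, cut at about 54% in these data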;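 further: plate controls were DMSO wells for no effect and 5 µM unlabelled arrestin peptide for full effect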
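Test system: GST-tagged AP2 beta2-adaptin appendage (R879A) on 4 µm glutathione beads; also added: fluorescein-tagged arrestin peptide at 50 nM final; timing: 12 min plus 1 h, RT; signal: flow cytometry, FL1 (488/535 nm); read-out: percent drop in bead-associated FITC signal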
SENP1 FRET inh = blocks the human SENP1 SUMO protease catalytic domain; Q9P0U3; recombinant SENP1 catalytic domain, CyPet-SUMO1-YPet FRET cleavage; inhibition, % at 10 µM; actives 0.21% (n = 360,000); AID 624204;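 active means inhibition at least 30% at 10 µM, raw YFP signal under a set limit, fluorescence ratio 0.5 to 1.5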;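 further: 0% = enzyme with DMSO and 100% = no enzyme wells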
Target sequence (Q9P0U3 419-644 limits assumed): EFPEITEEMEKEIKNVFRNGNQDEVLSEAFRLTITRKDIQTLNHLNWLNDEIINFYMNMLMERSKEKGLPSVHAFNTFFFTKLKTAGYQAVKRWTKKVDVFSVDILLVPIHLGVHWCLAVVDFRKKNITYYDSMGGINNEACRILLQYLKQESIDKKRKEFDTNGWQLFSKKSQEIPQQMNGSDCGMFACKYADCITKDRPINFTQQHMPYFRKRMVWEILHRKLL
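Compound: 10 µM single point, 0.5% DMSO; Test system: hSENP1 catalytic domain, recombinant; Timing: 50 min reaction at room temperature; Technique: FRET, CFP and YFP emission; Control set: no-enzyme wells low, DMSO-plus-enzyme wells high control.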
FAS-TE inh = FAS thioesterase (human) inhibition | actives 0.67% (n = 360,000) | recombinant FAS-TE, OMFH fluorogenic substrate, fluorescence endpoint | P49327 | AID 602261 | inhibition, % at 15 µM;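 active means compounds whose normalised, plate-corrected inhibition of enzyme fluorescence in the single-dose primary screen is 50% or more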;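 further: 0% = DMSO with enzyme and 100% = substrate without enzyme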
Active calls of the source: *; nt = no result given. Sampled rows, rich in hits. Any-hit rate of the full collection: about 4%.

SMILES	Cardio protect	NR3A LBD binder	iPSC survival up	Arr AP2 block	SENP1 FRET inh	FAS-TE inh
Cc1ccc(NC(=O)CCCc2nc3ccccc3c(=O)[nH]2)c(Cl)c1	63.3*	1.1	-0.4	-10.9	-0.8	-1.1
Cc1ccc(C)c(S(=O)(=O)N2CCN(C(=O)Cn3[nH]c(=O)c4ccccc4c3=O)CC2)c1	60.8*	-3.1	0.5	-12.1	3.4	0.8
Nc1nc(SCC(=O)Nc2ccc([N+](=O)[O-])cc2Br)n[nH]1	-1.4	-0.5	-0.6	-6.3	-0.4	-13.3
Cc1ccc(Cn2c(SCCN3CCOCC3)nc3c2c(=O)n(C)c(=O)n3C)cc1	36.5	0.0	-1.4	-1.9	-2.0	-2.2
COc1ccc(CNS(=O)(=O)c2ccc(F)c(C(=O)Nc3ccc(OC)cc3)c2)cc1	1.6	-22.6	-0.9	-24.5	-1.8	0.3
O=Cc1c(Sc2ccccc2)nc2ccccn2c1=O	5.1	0.0	-4.5	-2.0	-1.9	2.0
CCn1cc(/C=N/NC(=O)c2cc3c(ccc4ccccc43)o2)c2ccccc21	0.0	25.6*	1.5	nt	-19.2	28.4
Cc1cc(OCC(=O)OCC(=O)N(Cc2ccccc2)C(C)(C)C)ccc1Cl	-3.4	nt	-1.5	nt	4.3	21.1
Cc1cc(C)c(S(=O)(=O)/N=C2\C=C(NS(=O)(=O)c3ccccc3)C(=O)c3ccccc32)c(C)c1	-16.1	-4.4	0.3	5.6	2.5	11.4
CCN1CCN(c2nn3c(=O)c4ccccc4nc3c3ccccc23)CC1	38.1	-0.8	0.3	-8.6	-0.9	-9.1
CC1(C(=O)NCc2ccccc2)CSCC(=O)N1Cc1cccs1 (configuration not stated)	nt	nt	nt	nt	4.2	nt
COc1ccc(Cl)cc1NC(=O)Cn1nnc(C(=O)NCCc2ccc(OC)c(OC)c2)c1N	7.3	-2.0	1.4	25.6	3.0	-2.4
CCN(CC)CCC(=O)Nc1cccc2c1C(=O)c1ccccc1C2=O	2.1	-0.6	-0.1	38.2	61.8*	-7.4
O=S(=O)([O-])C(c1ccccc1)[n+]1ccccc1 (configuration not stated)	-0.5	21.1*	0.0	21.5	1.8	-9.0
NC(=O)N/N=C\c1cc(Br)ccc1O	-10.0	-5.4	-0.1	-2.6	-38.8	-3.8
COc1ccccc1NC(=O)COC(=O)Cn1cnc2c1c(=O)n(C)c(=O)n2C	6.9	0.1	-0.2	0.0	1.0	-9.3
Cc1cccc(NC(=O)CSc2nc3nc4c(cc3c(=O)n2-c2ccccc2)CCCC4)c1	-1.9	18.8*	5.5	8.1	-35.9	17.6
COc1ccc(C2OC(CCc3ccccc3)CC3=C2C(=O)OC(C)(C)O3)cc1 (configuration not stated)	0.7	nt	2.4	nt	0.3	19.4
O=C(N/N=C/c1ccc2c(c1)OCO2)c1cc(-c2ccc(F)cc2)nc2ccccc12	-0.1	25.0*	-1.3	-3.9	0.3	9.1
Cc1cccc(-c2n[nH]nc2C2=CC(=O)CC(C)(C)C2)c1	2.1	nt	0.6	nt	2.3	-15.5
COc1ccc(NC(=O)/C=C/c2ccc(OC(F)F)cc2)cn1	-11.7	3.4	-0.5	-3.3	1.1	4.7
CN(C)CCCN(C(=O)c1ccc2c(c1)CCCC2)c1nc2ccc(Cl)cc2s1	-28.8	11.0*	0.4	9.1	0.9	27.1
O=C(Nc1ccc(Cl)cc1Cl)NC1CCCC1	-4.4	0.5	-1.6	32.9	1.2	-7.8
CCCCCCC1C(C#N)=C(N)OC2=C1C(=O)CC(C)(C)C2 (configuration not stated)	-10.1	43.7*	-0.8	-10.8	-5.1	3.3
CCN(CC)CCn1c2c(c(SCC(=O)Nc3cccc(C(C)=O)c3)nc1=O)CCCC2	74.6*	6.8	0.4	-9.1	-3.8	-2.9
O=C(Cc1ccccc1)NC(CSSCC(NC(=O)Cc1ccccc1)C(=O)O)C(=O)O (configuration not stated)	1.5	36.1*	16.1	0.5	0.7	-9.1

Screens from PubChem BioAssay.
